From ChEMBL document CHEMBL3627690, “Scaffold-Hopping and Structure-Based Discovery of Potent, Selective, And Brain Penetrant N-(1H-Pyrazol-3-yl)pyridin-2-amine Inhibitors of Dual Leucine Zipper Kinase (DLK, MAP3K12)” (J Med Chem, 2015)
Calls of active or inactive are those of the source. No cut-off for these calls is given here.

Experiments:
[1] = biological target: Serine/threonine-protein kinase MARK2 (Homo sapiens) (UniProt Q7KZI7); assay: Inhibition of MARK2 (unknown origin) at 1 uM by FRET method
Chain of Serine/threonine-protein kinase MARK2 (Homo sapiens) (Q7KZI7 whole entry): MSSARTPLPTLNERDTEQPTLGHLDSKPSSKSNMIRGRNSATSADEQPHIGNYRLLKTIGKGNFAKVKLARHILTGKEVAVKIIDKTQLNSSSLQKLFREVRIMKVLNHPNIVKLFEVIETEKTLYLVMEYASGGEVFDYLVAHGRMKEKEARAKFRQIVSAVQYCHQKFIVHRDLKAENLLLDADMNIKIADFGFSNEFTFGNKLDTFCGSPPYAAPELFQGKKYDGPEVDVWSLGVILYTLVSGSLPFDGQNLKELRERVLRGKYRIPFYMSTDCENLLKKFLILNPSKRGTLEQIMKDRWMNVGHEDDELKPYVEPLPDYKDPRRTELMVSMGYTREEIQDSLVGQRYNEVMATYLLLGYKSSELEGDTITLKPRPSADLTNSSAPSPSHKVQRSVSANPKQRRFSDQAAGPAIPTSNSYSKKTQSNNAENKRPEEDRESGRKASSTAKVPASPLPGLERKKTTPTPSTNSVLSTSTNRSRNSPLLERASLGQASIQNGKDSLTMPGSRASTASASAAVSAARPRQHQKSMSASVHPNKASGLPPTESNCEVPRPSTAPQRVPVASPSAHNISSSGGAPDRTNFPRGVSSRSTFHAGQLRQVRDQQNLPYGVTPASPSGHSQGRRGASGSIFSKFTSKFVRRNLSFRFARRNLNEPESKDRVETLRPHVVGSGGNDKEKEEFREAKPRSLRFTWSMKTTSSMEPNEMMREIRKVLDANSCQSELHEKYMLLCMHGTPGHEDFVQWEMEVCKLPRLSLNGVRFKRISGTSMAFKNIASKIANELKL
In short: (§1)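 SelectScreen panel of 58 kinases, each tested at a single 1 µM compound concentration. Read-out was Z′-LYTE FRET of labeled peptide phosphorylation, run by the vendor's protocols, reported as percent inhibition.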

[2] = biological target: Serine/threonine-protein kinase PAK 4 (Homo sapiens) (UniProt O96013); assay: Inhibition of PAK4 (unknown origin) at 1 uM by FRET method
In short: (§2)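 Single-point screen at 1 uM against a panel of 58 representative kinases. Readout was labeled-peptide phosphorylation by FRET (Z′-LYTE), using the vendor's protocols.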

[3] = biological target: Tyrosine-protein kinase JAK3 (Homo sapiens) (UniProt P52333); assay: Inhibition of JAK3 (unknown origin) at 1 uM by FRET method; in short: as §1
[4] = biological target: T1, Mitogen-activated protein kinase kinase kinase 12 (Homo sapiens, UniProt Q12852); assay: Inhibition of N-terminally GST- tagged human DLK catalytic domain (1 to 520 amino acids) using N-terminally HIS-tagged MKK4 K131M as substrate incubated for 60 mins by TR-FRET assay
T1 sequence (Q12852 whole entry): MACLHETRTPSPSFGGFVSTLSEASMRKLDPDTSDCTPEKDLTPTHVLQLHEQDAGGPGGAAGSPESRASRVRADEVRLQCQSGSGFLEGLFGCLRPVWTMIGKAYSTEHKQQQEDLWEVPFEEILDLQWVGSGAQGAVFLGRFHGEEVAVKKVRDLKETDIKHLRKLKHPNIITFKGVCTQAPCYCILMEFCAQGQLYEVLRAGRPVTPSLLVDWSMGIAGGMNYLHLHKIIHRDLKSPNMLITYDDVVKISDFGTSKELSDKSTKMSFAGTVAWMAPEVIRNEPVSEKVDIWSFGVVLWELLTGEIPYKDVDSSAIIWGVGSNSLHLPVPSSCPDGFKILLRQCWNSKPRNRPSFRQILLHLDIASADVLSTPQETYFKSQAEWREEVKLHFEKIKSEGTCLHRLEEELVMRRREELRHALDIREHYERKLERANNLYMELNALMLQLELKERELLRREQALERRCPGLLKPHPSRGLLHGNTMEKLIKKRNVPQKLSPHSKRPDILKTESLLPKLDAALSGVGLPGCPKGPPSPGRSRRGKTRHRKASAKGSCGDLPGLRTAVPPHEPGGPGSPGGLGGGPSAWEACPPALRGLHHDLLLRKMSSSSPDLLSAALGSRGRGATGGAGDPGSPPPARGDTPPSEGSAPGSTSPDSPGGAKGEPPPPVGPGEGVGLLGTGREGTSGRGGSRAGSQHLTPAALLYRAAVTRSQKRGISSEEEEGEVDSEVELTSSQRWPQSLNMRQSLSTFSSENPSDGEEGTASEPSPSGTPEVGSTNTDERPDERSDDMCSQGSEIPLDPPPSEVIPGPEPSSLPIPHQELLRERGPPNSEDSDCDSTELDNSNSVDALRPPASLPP

[5] = biological target: Dual specificity tyrosine-phosphorylation-regulated kinase 3 (Homo sapiens) (UniProt O43781); assay: Inhibition of DYRK3 (unknown origin) at 1 uM by FRET method; in short: as §1
Chain of Dual specificity tyrosine-phosphorylation-regulated kinase 3 (Homo sapiens) (O43781 whole entry): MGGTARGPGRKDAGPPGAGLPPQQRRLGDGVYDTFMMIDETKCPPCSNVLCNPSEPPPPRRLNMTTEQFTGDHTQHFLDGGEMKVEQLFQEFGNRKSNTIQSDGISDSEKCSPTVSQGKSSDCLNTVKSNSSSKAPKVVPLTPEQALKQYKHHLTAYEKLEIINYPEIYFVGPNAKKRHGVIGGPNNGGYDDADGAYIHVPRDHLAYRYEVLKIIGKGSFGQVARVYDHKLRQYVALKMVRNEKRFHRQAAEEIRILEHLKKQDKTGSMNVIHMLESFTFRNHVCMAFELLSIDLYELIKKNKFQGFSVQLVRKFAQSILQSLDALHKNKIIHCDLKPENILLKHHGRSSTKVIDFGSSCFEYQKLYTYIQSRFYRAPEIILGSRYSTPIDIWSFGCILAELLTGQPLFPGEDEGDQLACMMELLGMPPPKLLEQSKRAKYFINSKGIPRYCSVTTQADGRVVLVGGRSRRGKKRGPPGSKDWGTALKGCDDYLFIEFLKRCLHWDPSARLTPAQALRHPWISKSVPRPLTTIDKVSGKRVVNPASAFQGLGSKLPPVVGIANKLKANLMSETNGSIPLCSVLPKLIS

[6] = biological target: Receptor-type tyrosine-protein kinase FLT3 (Homo sapiens) (UniProt P36888); settings: 1 uM
Chain of Receptor-type tyrosine-protein kinase FLT3 (Homo sapiens) (P36888 whole entry): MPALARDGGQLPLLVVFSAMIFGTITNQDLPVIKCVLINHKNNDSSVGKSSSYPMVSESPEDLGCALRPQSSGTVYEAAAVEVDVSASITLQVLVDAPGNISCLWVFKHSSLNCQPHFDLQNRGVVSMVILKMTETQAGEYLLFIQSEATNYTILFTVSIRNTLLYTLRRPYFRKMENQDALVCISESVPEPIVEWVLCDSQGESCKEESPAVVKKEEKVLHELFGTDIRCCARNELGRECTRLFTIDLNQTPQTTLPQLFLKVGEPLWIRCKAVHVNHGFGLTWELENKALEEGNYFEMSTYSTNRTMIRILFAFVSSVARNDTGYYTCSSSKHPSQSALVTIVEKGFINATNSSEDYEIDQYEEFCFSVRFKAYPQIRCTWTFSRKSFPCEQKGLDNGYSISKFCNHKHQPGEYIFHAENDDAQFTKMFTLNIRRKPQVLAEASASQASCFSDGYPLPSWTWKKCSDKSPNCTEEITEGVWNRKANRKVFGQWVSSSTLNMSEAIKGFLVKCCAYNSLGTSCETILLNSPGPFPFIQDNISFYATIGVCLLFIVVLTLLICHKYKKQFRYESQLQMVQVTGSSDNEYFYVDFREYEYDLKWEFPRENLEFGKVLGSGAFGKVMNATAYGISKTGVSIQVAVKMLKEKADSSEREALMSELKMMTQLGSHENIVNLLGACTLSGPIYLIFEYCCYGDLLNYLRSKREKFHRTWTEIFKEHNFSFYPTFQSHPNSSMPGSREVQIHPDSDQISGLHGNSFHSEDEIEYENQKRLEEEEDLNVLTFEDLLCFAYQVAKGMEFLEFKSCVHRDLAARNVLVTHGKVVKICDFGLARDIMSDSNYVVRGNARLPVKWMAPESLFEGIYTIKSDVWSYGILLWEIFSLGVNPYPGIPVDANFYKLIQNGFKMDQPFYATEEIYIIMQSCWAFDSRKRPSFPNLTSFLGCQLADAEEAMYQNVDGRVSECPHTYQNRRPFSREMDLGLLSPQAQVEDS

Mus musculus = assay: Reduction of p-c-Jun level in retina of optic nerve crush injury mouse model at 75 mg/kg, po administered 30 mins prior to nerve crush injury measured at 6 hrs by MSD ELISA; format: functional, organism-based
In short: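 C57/Bl6 mice were dosed orally with a methylcellulose suspension or vehicle 30 min before optic nerve crush. Retinal p-c-Jun was measured 6 h after injury by MSD ELISA. Values are expressed relative to uncrushed vehicle controls as mean ± SEM with individual animals.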

[7] = biological target: Ephrin type-A receptor 2 (Homo sapiens) (UniProt P29317); assay: Inhibition of EphA2 (unknown origin) at 1 uM by FRET method; in short: as §1
[8] = biological target: c-Jun N-terminal kinase, JNK (Homo sapiens) (UniProt P45983+P53779+P45984); assay: Inhibition of Myc CA-JNK (unknown origin) transfected in HEK293 cells assessed as reduction of phosphorylation of c-Jun at 10 uM incubated for 5 hrs measured by Western blot analysis; format: cell-based
In short: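 HEK293 cells were transfected with constitutively active JNK 24 h before compound treatment. Cells were then exposed to compound for 5 h.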

[9] = biological target: BDNF/NT-3 growth factors receptor (Homo sapiens, UniProt Q16620); settings: 1 uM
[10] = biological target: Serine/threonine-protein kinase pim-1 (Homo sapiens) (UniProt P11309); assay: Inhibition of PIM1 (unknown origin) at 1 uM by FRET method; in short: as §2
Chain of Serine/threonine-protein kinase pim-1 (Homo sapiens) (P11309 whole entry, looked up): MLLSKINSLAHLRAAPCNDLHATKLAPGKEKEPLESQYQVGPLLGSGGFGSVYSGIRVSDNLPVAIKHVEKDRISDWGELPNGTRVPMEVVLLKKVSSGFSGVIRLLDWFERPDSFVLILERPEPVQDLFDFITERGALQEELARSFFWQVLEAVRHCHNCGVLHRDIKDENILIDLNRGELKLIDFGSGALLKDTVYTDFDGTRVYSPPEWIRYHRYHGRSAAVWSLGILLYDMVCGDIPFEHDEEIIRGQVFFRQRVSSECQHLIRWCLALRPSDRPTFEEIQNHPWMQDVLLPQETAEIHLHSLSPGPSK

[11] = biological target: Platelet-derived growth factor receptor beta (Homo sapiens) (UniProt P09619); assay: Inhibition of PDGFRbeta (unknown origin) at 1 uM by FRET method; in short: as §2
Chain of Platelet-derived growth factor receptor beta (Homo sapiens) (P09619 whole entry): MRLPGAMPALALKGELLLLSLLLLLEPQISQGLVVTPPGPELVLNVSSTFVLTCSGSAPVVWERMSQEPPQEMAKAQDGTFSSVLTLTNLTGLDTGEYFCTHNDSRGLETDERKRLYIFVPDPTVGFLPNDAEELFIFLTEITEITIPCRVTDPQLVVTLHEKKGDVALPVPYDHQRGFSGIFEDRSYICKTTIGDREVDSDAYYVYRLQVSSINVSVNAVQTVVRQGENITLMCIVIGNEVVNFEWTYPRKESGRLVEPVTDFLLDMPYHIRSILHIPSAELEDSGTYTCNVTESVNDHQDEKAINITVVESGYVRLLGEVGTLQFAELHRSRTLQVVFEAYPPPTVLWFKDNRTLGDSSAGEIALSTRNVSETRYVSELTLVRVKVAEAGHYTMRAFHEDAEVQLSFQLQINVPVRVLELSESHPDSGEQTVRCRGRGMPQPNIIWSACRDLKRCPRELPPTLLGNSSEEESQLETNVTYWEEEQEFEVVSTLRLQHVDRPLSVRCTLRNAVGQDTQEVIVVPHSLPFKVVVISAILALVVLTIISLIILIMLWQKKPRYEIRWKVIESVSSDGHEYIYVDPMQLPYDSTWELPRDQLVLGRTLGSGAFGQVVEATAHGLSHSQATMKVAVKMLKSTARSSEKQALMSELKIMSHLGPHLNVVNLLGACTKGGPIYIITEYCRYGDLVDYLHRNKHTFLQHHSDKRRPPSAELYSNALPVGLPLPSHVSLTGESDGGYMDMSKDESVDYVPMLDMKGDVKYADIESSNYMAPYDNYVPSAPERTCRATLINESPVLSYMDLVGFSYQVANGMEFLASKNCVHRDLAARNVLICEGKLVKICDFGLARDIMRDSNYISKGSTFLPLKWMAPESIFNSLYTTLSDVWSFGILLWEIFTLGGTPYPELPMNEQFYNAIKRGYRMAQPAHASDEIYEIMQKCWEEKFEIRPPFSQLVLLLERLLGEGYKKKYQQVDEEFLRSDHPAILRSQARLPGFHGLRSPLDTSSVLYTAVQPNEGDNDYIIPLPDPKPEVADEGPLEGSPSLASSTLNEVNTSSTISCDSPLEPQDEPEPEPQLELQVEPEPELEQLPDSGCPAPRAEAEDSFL

[12] = biological target: High affinity nerve growth factor receptor (Homo sapiens, UniProt P04629); assay: Inhibition of TrkA (unknown origin) by FRET method
In short: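 Biochemical IC50 determination from a 10-point dose-response in an enzymatic Z′-LYTE assay. Labeled-peptide phosphorylation was read by FRET under the vendor's protocols.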

[13] = biological target: T2, Mitogen-activated protein kinase kinase kinase 12 (Homo sapiens) (UniProt Q12852); assay: Inhibition of Flag DLK (unknown origin) transfected in HEK293 cells assessed as reduction of phosphorylation of JNK at 0.1 to 10 uM incubated for 5 hrs measured by Western blot analysis; format: cell-based
T2 sequence (whole entry): T1 sequence (Q12852 whole entry)
In short: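 HEK293 cells were transfected with Flag-tagged DLK, with kinase-dead DLK K152A as comparator, 24 h before compound addition. Cells were then exposed to compound for 5 h. Phospho-MKK4, phospho-MKK7, phospho-JNK and phospho-c-Jun were probed.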

[14] = biological target: MAP kinase-activated protein kinase 2 (Homo sapiens) (UniProt P49137); assay: Inhibition of MAPKAPK2 (unknown origin) at 1 uM by FRET method; in short: as §1
[15] = Oral bioavailability in […] rat at 1 or 5 mg/kg; format: ADME, organism-based; settings: in vivo
In short: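 Rat PK: iv dosing at 0.4 or 1 mg/kg as a 60% PEG solution, po dosing at 1 or 5 mg/kg as an aqueous suspension with 1% methylcellulose.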

[16] = biological target: T1, Mitogen-activated protein kinase kinase kinase 12; assay: Inhibition of Dox inducible human DLK transfected in HEK293 cells assessed as reduction in JNK phosphorylation incubated for 5.5 hrs measured by Hoechst 33342 staining based imaging analysis; format: cell-based
[17] = biological target: Non-receptor tyrosine-protein kinase TYK2 (Homo sapiens) (UniProt P29597); assay: Inhibition of TYK2 (unknown origin) at 1 uM by FRET method; in short: as §2
[18] = biological target: Mitogen-activated protein kinase kinase kinase kinase 4 (Homo sapiens) (UniProt O95819); assay: Inhibition of MAP4K4 (unknown origin) at 1 uM by FRET method; in short: as §1
Chain of Mitogen-activated protein kinase kinase kinase kinase 4 (Homo sapiens) (O95819 2-1239 limits assumed): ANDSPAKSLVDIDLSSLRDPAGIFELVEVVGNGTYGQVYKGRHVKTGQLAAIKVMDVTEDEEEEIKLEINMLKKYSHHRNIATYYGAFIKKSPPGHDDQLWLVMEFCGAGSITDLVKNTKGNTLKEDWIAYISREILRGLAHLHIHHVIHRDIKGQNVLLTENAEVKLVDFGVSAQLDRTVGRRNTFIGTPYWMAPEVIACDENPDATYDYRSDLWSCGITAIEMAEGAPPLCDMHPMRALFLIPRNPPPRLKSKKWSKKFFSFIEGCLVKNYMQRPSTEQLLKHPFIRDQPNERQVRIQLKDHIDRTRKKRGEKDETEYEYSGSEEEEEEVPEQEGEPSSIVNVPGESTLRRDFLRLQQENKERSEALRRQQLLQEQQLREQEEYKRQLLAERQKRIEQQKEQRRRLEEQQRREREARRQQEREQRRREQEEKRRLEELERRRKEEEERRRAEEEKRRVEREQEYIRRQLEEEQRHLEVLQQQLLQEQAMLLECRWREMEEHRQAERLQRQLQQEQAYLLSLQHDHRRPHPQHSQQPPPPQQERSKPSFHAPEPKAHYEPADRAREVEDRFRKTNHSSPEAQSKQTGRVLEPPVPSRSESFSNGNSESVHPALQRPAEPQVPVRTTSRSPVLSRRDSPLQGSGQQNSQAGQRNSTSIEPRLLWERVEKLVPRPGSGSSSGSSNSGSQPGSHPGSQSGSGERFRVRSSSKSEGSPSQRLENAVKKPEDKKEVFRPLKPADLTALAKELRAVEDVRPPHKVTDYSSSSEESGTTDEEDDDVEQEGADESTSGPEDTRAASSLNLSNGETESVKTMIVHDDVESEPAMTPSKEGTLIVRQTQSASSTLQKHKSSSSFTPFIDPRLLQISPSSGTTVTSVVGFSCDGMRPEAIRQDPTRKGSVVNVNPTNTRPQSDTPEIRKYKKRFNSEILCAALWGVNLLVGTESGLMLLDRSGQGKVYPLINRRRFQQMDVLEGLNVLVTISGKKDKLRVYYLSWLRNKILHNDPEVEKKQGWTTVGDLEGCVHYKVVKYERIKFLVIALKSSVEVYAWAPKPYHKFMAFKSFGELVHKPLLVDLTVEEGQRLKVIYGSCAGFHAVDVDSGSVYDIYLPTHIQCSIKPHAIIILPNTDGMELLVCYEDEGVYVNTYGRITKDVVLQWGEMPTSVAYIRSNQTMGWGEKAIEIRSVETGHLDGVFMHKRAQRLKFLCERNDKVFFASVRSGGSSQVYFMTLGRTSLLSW

[19] = Tmax in mouse at 50 mg/kg, po; format: ADME, organism-based; settings: in vivo
In short: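 Mice were dosed orally at 50 mg/kg as a methylcellulose suspension. Exposure was sampled over 0–6 h, and free brain concentration was determined at 6 h.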

- inhibition [1]: 3%
- inhibition [2]: 48%
- inhibition [3]: 12.5%
- Ki [4]: 0.042 µM
- inhibition [5]: 0.3%
- inhibition [6]: 65.4%
- inhibition [7]: 23%
- inhibition [8]: inactive
- inhibition [9]: 50.5%
- inhibition [10]: 6.6%
- inhibition [11]: 23.8%
- IC50 [12]: 0.464 µM
- inhibition [13]: Active
- inhibition [14]: 6.7%
- bioavailability [15]: 58%
- IC50 [16]: 0.536 µM
- inhibition [17]: 25.6%
- inhibition [18]: 12.1%
- Tmax [19]: 15 min
Compound: N#Cc1ccnc(Nc2cc(C3CCN(C4COC4)CC3)n(C3CCCC3)n2)c1
- Activity (Mus musculus): Active
